Measurements as given in publication PMC7114156 (Antiviral Research, 2009).
Where “and” joins values, the source holds several entries; their conditions need not be identical. Identical values can stand only once. Like-named read-outs stand apart in the source and are kept apart here. Marks after values point to notes of the source that are not given here.

Experiments:
HPV-16 [1] = test: HPV DNA by qPCR in W12-20850 cells; format: cell-based
EBV = test: Viral yield in IM9 cells by quantitative PCR; format: cell-based; conditions: data not shown
[2] = test system: activated primary B cells; test: Growth of activated primary B cells, CTG; format: cell-based, human; conditions: read-out: CC50, host primary cell growth, 72 h
IM9 cells = test: Apoptosis assay; format: cell-based, human; conditions: IM9, 20 h exposure
Outline: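 Apoptosis read as cytoplasmic histone-associated DNA fragments with a Cell Death Detection ELISA kit. Exposure was 20 h for IM9 and MT4 and 40 h for W12 and U937. A405 was read kinetically at 30 °C, and the rate per hour came from linear regression of the linear portion. A Fas-activating antibody was the positive control.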

[3] = Growth of WI38 fibroblasts, MTS; format: cell-based; conditions: human
Outline: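 Primary cells were plated in 96-well plates with serial dilutions of test compound, 3 nM to 100 μM, for 72 h at 37 °C. Read-out was CTG for resting B and CD4 T cells and MTS for PBMC, WI38 and HUVEC. Purity was 90–95% for B cells and 97% for CD4 cells. Activated PBMCs were stimulated with phytohemagglutinin plus IL2.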

HPV-31 = test: HPV DNA by qPCR in CIN612 cells; format: cell-based
BJAB = test: Growth of BJAB, MTS; format: cell-based, human; conditions: 72 h
Outline: (§1)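 Cells were plated in 96-well plates in medium holding serial dilutions of test compound, 1 nM to 10 μM, with DMSO ≤1% (v/v) final. Growth was read by MTS after 72 h at 37 °C: 2 h with reagent plus phenazine methosulfate, then A490. K and Imax came from a fit to a modified Hill equation. Vero cells are African Green monkey.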

episomal HPV-16 DNA = test: Hybrid capture assay for HPV16 DNA in W12-20850 cells; format: cell-based
Outline: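 W12-20850 cells seeded at 7.5 × 10^3/well onto compound (100 to 0.001 μM), 4 days at 37 °C, 5% CO2. MTS growth read, then same cells lysed in 0.2N NaOH/1% Igepal. Episomal HPV-16 DNA measured by hybrid capture: 90 °C 6.5 min, 42 °C overnight, anti-digoxigenin HRP, chemiluminescence. HPV DNA/MTS ratio expressed as % of untreated control. Fit to modified Hill equation.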

[4] = test system: cell lines immortalized by non-viral transformation events; test: Growth of cell lines immortalized by non-viral transformation events; format: cell-based; conditions: Homo sapiens, read-out: Median effect concentrations, range
Outline: as §1

Huh7 = test: Growth of Huh7, MTS; format: cell-based, human
Outline: as §1

Namalwa = test: Growth of Namalwa; format: cell-based, human; conditions: 72 h
Outline: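 Cell lines carrying integrated viral genomes were plated in 96-well plates in medium with test compound. Growth was read by ATP luminescence (CellTiter-Glo) for HEK293 and WI38 VA13, and by MTS reduction (A490 after 2 h at 37 °C) for Namalwa, W12 20861, SiHa, Caski and HeLa. K and Imax came from a fit to a modified Hill equation.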

W12-20850 cells = test: Growth of W12-20850 cells, actin DNA by qPCR; format: cell-based, human
HKC cells = test: mRNA measurement by RT-qPCR in HKC cells; format: cell-based, human; conditions: for Fold increase due to GSK983, ABCD1 mRNA / Fold increase due to GSK983, ABCG1 mRNA / Fold increase due to GSK983, ADAMTS5 mRNA / Fold increase due to GSK983, BIK mRNA / Fold increase due to GSK983, MDM2 mRNA / Fold increase due to GSK983, MGP mRNA / Fold increase due to GSK983, CDKN1A mRNA / Fold increase due to GSK983, CSF2 mRNA / Fold increase due to GSK983, IFI6 mRNA / Fold increase due to GSK983, IFI16 mRNA / Fold increase due to GSK983, MMP1 mRNA / Fold increase due to GSK983, IRF3 mRNA / Fold increase due to GSK983, IRF9 mRNA: HKC cells
IFIT1 promoter = test: Luciferase assay, luciferase under control of the IFIT1 promoter in HEK293 cells; format: cell-based, human; conditions: 10 and 30 nM, over a 48-h period
MT4 cells = test: Growth of MT4 cell line; format: cell-based, human; conditions: for EC50: K ∼ EC50
immortalized cell lines = test: Growth of immortalized cell lines; format: cell-based
HPV-16 [5] = test: HPV DNA by qPCR in HKC/HPV16 cells; format: cell-based
[6] = 10 nM, 24 h, not significantly different from 1
[7] = 100 nM, 24 h, not significantly different from 1
[8] = 100 nM, 48 h, not significantly different from 1

O=C(N[C@@H]1CCCc2c1[nH]c1ccc(Cl)cc21)c1ccccn1 [GSK983, N-[(1R)-6-Chloro-2,3,4,9-tetrahydro-1H-carbazol-1-yl]-2-pyridinecarboxamide]
Selectivity index (HPV-16 [1]; HPV DNA qPCR in W12-20850 vs HKC): 12,000 ± 4,000 | Imax, HPV DNA, qPCR (HPV-16 [1]; W12-20850, HPV type 16): 85 ± 2% | EC50 (HPV-16 [1]; W12-20850, read-out: K, HPV DNA, qPCR): 3.3 ± 0.5 nM | HPV copy number, expressed as HPV genomes per actin gene (HPV-16 [1]; W12 cells, at 100 nM GSK983, reduced from 460): 150 HPV genomes per actin gene | Viral yield in IM9 cells by quantitative PCR (EBV): decrease in parallel with inhibition of cell growth | CC50 [2]: > 10000 nM | Apoptosis (IM9 cells): induced apoptosis | CC50 at 72 h [3]: 90000 nM | Imax, HPV DNA, qPCR (HPV-31; CIN612, HPV type 31): 86 ± 1% | Selectivity index (HPV-31; HPV DNA qPCR in CIN612 vs HKC): 16,600 ± 5,000 | EC50 (HPV-31; read-out: K, HPV DNA, qPCR): 2.4 ± 0.1 nM | Imax, Growth, MTS (BJAB; B lymphoblast): 84 ± 1.5% | EC50 (BJAB; Homo sapiens, read-out: K, growth, MTS): 9 ± 0.6 nM | Imax, Ratio, HPV DNA/MTS (episomal HPV-16 DNA; W12-20850): 90 ± 2% | K, Ratio, HPV DNA/MTS (episomal HPV-16 DNA; W12-20850): 4.9 ± 0.5 nM | EC50 (episomal HPV-16 DNA; read-out: K, DNA, hybrid capture, W12-20850, HPV type 16, 4 days): 4.5 ± 0.3 nM | EC50 [4]: 10 to 50 nM | EC50 (Huh7; Homo sapiens, Huh-7, 72 h, read-out: K, growth, MTS): 41 ± 10 nM | Imax, Growth, MTS (Huh7; Huh7, liver epithelial, 72 h): 26 ± 1% | EC50 (Namalwa; Homo sapiens, read-out: K, Growth, MTS): 10 ± 2 nM | Imax, Growth, MTS (Namalwa; Namalwa, EBV integrated): 66% and 66 ± 2.5% | EC50 (W12-20850 cells; Homo sapiens, W12-20850, read-out: K, Growth, Actin DNA, qPCR): 6 ± 0.4 nM | Imax, Growth, Actin DNA, qPCR (W12-20850 cells; W12-20850): 60 ± 1% | Fold increase due to GSK983, ABCD1 mRNA (HKC cells; 10 nM, 24 h): 2.0 fold | Fold increase due to GSK983, ABCG1 mRNA (HKC cells; 10 nM, 24 h): 2.5 fold | Fold increase due to GSK983, ADAMTS5 mRNA (HKC cells; 10 nM, 24 h): 2.6 fold | Fold increase due to GSK983, BIK mRNA (HKC cells; 10 nM, 24 h): 2.2 fold | Fold increase due to GSK983, MDM2 mRNA (HKC cells; 10 nM, 24 h): 2.1 fold | Fold increase due to GSK983, MGP mRNA (HKC cells; 10 nM, 24 h): 1.9 fold | Fold increase due to GSK983, CDKN1A mRNA (HKC cells; [6]): 1.7 ^b fold | Fold increase due to GSK983, CSF2 mRNA (HKC cells; [6]): 1 ^b fold | Fold increase due to GSK983, IFI6 mRNA (HKC cells; [6]): 1.3 ^b fold | Fold increase due to GSK983, IFI16 mRNA (HKC cells; [6]): 2.3 ^b fold | Fold increase due to GSK983, MMP1 mRNA (HKC cells; [6]): 5.8 ^b fold | Fold increase due to GSK983, ABCD1 mRNA (HKC cells; 10 nM, 48 h): 4.5 fold | Fold increase due to GSK983, ABCG1 mRNA (HKC cells; 10 nM, 48 h): 3.1 fold | Fold increase due to GSK983, ADAMTS5 mRNA (HKC cells; 10 nM, 48 h): 2.3 fold | Fold increase due to GSK983, BIK mRNA (HKC cells; 10 nM, 48 h): 1.8 fold | Fold increase due to GSK983, CDKN1A mRNA (HKC cells; 10 nM, 48 h): 1.6 fold | Fold increase due to GSK983, CSF2 mRNA (HKC cells; 10 nM, 48 h): 4.1 fold | Fold increase due to GSK983, IFI16 mRNA (HKC cells; 10 nM, 48 h): 2.7 fold | Fold increase due to GSK983, IRF3 mRNA (HKC cells; 10 nM, 48 h): 2.4 fold | Fold increase due to GSK983, MDM2 mRNA (HKC cells; 10 nM, 48 h): 3.2 fold | Fold increase due to GSK983, MGP mRNA (HKC cells; 10 nM, 48 h): 2.9 fold | Fold increase due to GSK983, MMP1 mRNA (HKC cells; 10 nM, 48 h): 2.2 fold | Fold increase due to GSK983, IRF9 mRNA (HKC cells; 10 nM, 48 h, not significantly different from 1): 1.5 ^b fold | Fold increase due to GSK983, ABCD1 mRNA (HKC cells; 100 nM, 24 h): 2.3 fold | Fold increase due to GSK983, ABCG1 mRNA (HKC cells; 100 nM, 24 h): 5.0 fold | Fold increase due to GSK983, BIK mRNA (HKC cells; 100 nM, 24 h): 2.3 fold | Fold increase due to GSK983, CDKN1A mRNA (HKC cells; 100 nM, 24 h): 1.8 fold | Fold increase due to GSK983, CSF2 mRNA (HKC cells; 100 nM, 24 h): 2.8 fold | Fold increase due to GSK983, IRF9 mRNA (HKC cells; 100 nM, 24 h): 1.6 fold | Fold increase due to GSK983, MDM2 mRNA (HKC cells; 100 nM, 24 h): 2.4 fold | Fold increase due to GSK983, MGP mRNA (HKC cells; 100 nM, 24 h): 2.0 fold | Fold increase due to GSK983, ADAMTS5 mRNA (HKC cells; [7]): 1.3 ^b fold | Fold increase due to GSK983, IFI6 mRNA (HKC cells; [7]): 1.1 ^b fold | Fold increase due to GSK983, IRF3 mRNA (HKC cells; [7]): 1.1 ^b fold | Fold increase due to GSK983, MMP1 mRNA (HKC cells; [7]): 5.2 ^b fold | Fold increase due to GSK983, ABCD1 mRNA (HKC cells; 100 nM, 48 h): 3.7 fold | Fold increase due to GSK983, ABCG1 mRNA (HKC cells; 100 nM, 48 h): 4.8 fold | Fold increase due to GSK983, ADAMTS5 mRNA (HKC cells; 100 nM, 48 h): 7.5 fold | Fold increase due to GSK983, BIK mRNA (HKC cells; 100 nM, 48 h): 3.7 fold | Fold increase due to GSK983, CDKN1A mRNA (HKC cells; 100 nM, 48 h): 4.3 fold | Fold increase due to GSK983, CSF2 mRNA (HKC cells; 100 nM, 48 h): 5.8 fold | Fold increase due to GSK983, MDM2 mRNA (HKC cells; 100 nM, 48 h): 2.9 fold | Fold increase due to GSK983, MGP mRNA (HKC cells; 100 nM, 48 h): 3.0 fold | Fold increase due to GSK983, MMP1 mRNA (HKC cells; 100 nM, 48 h): 5.0 fold | Fold increase due to GSK983, IFI16 mRNA (HKC cells; [8]): 0.8 ^b fold | Fold increase due to GSK983, IRF3 mRNA (HKC cells; [8]): 0.8 ^b fold | Fold increase due to GSK983, IRF9 mRNA (HKC cells; [8]): 1.5 ^b fold | Number of genes of the Pathway Set with significant increases in expression (HKC cells; primary human keratinocytes, at both 10 and 100 nM, 546 genes): 9 genes | Induction of luciferase under control of the IFIT1 promoter (IFIT1 promoter): Strong induction | EC50 (MT4 cells; Homo sapiens, MT4, 72 h, read-out: K, cell line growth, MT4 (HTLV1), CTG, 72 h): 8 nM | Selectivity index (MT4 cells; MT4 (HTLV1) vs activated CD4 T cell): 7600 ± 1000 | EC50 (MT4 cells; read-out: K, cell line growth, MT4 (HTLV1), CTG, 72 h): 7.5 ± 0.6 nM | Selectivity index (immortalized cell lines; EBV and HTLV-1 viral-immortalized cell lines vs related primary cells): approximately 1000 | Time after addition of the compound until reduction in growth rate (immortalized cell lines; W12, U937 and IM9 growth curves): approximately 24 h | Concentrations at which apoptosis or cytostasis is induced (immortalized cell lines; depending on the cell line): over 20 nM | EC50 (immortalized cell lines; read-out: EC50 values, growth of cell lines immortalized by HTLV-1, EBV, HPV, SV40 and Ad-5): 10 to 40 nM | Imax, HPV DNA, qPCR (HPV-16 [5]; HKC/HPV16, HPV type 16): 89 ± 2% | Selectivity index (HPV-16 [5]; HPV DNA qPCR in HKC/HPV16 vs HKC): 18,000 ± 5,600 | EC50 (HPV-16 [5]; Human papillomavirus 16, read-out: K, HPV DNA, qPCR): 2.2 ± 0.2 nM
